Assay results: ChEMBL document CHEMBL1129036, “Bisindolylmaleimides linked to DNA minor groove binding lexitropsins: synthesis, inhibitory activity against topoisomerase I, and biological evaluation” (J Med Chem, 1996)
Converted amounts (≈) assume the structure as drawn.

Experiments:
[1] = molecular target: T1, DNA topoisomerase 1 (Homo sapiens) (UniProt P11387); experiment: Topoisomerase I […] was evaluated by Fluorescence assay using Ethidium Bromide before heat denaturation of pBR322 DNA at concentration 250 uM; conditions: Escherichia coli
T1 sequence (whole entry): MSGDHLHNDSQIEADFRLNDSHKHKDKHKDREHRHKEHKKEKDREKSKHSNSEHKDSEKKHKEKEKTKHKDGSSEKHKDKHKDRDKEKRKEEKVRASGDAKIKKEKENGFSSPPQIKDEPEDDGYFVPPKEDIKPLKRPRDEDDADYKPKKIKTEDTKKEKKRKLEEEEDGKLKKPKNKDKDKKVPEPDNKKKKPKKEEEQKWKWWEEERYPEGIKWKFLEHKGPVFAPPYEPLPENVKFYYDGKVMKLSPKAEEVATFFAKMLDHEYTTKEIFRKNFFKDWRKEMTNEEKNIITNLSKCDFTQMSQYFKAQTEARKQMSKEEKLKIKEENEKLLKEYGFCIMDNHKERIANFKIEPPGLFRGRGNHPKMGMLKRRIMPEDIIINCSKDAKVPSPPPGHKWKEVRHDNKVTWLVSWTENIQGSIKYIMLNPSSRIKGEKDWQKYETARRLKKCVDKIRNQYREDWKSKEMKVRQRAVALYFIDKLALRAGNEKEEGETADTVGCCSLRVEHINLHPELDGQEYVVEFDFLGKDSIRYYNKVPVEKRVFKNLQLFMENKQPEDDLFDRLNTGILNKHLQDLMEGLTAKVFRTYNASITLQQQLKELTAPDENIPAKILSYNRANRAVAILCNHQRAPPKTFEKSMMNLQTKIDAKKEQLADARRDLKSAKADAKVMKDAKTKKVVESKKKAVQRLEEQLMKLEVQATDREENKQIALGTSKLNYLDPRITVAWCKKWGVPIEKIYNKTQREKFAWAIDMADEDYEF
How it was run: (§1)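 0.25 µg pBR322 DNA incubated with ligand alone, no enzyme, 30 min at 37 °C. Ethidium bromide buffer added (0.5 µg/mL EtBr, 20 mM K₃PO₄, 0.5 mM EDTA, pH 12). Fluorescence measured at ex 525/em 600 nm before and after heat denaturation of DNA; percent change vs control.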

[2] = molecular target: T1, DNA topoisomerase 1 (Homo sapiens); experiment: Topoisomerase I […] was evaluated by Fluorescence assay using Ethidium Bromide before heat denaturation of pBR322 DNA at concentration 50 uM; conditions: Escherichia coli; how it was run: as §1
[3] = molecular target: T1, DNA topoisomerase 1 (Homo sapiens); experiment: Topoisomerase I […] was evaluated by Fluorescence assay using Ethidium Bromide after heat denaturation of pBR322 DNA at concentration 25 uM; conditions: Escherichia coli; at 25 µM
How it was run: (§2)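 0.25 µg pBR322 DNA incubated with ligand for 30 min at 37 °C without topoisomerase I (DNA and compound only). Ethidium bromide buffer then added (0.5 µg/mL ethidium bromide, 20 mM K₃PO₄, 0.5 mM EDTA, pH 12). Fluorescence read at excitation 525 nm and emission 600 nm, before and after heat denaturation of the DNA. Reported as percent change from control.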

[4] = molecular target: T1, DNA topoisomerase 1 (Homo sapiens); experiment: Topoisomerase I […] was evaluated by Fluorescence assay using Ethidium Bromide before heat denaturation of pBR322 DNA at concentration 100 uM; conditions: Escherichia coli; how it was run: as §1
[5] = molecular target: T1, DNA topoisomerase 1 (Homo sapiens); experiment: Topoisomerase I DNA relaxation activity was evaluated by Fluorescence assay using Ethidium Bromide before heat denaturation of pBR322 DNA at concentration 100 uM; conditions: Escherichia coli
How it was run: (§3)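 0.25 µg pBR322 DNA with ligand plus topoisomerase I (0.5 unit), 30 min at 37 °C. Then ethidium bromide buffer added (0.5 µg/mL EtBr, 20 mM K₃PO₄, 0.5 mM EDTA, pH 12). Fluorescence read at ex 525/em 600 nm before and after heat denaturation of DNA; percent change vs control.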

[6] = molecular target: T1, DNA topoisomerase 1 (Homo sapiens); experiment: Topoisomerase I DNA relaxation activity was evaluated by Fluorescence assay using Ethidium Bromide after heat denaturation of pBR322 DNA at concentration 50 uM; conditions: Escherichia coli; how it was run: as §3
[7] = molecular target: T1, DNA topoisomerase 1 (Homo sapiens); experiment: Topoisomerase I DNA relaxation activity was evaluated by Fluorescence assay using Ethidium Bromide before heat denaturation of pBR322 DNA at concentration 50 uM; conditions: Escherichia coli; how it was run: as §3
[8] = molecular target: T1, DNA topoisomerase 1 (Homo sapiens); experiment: Topoisomerase I DNA relaxation activity was evaluated by Fluorescence assay using Ethidium Bromide after heat denaturation of pBR322 DNA at concentration 25 uM; conditions: Escherichia coli; at 25 µM
How it was run: as §2, with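 “ligand and topoisomerase I (0.5 unit)” for “ligand”, “°C.” for “°C without topoisomerase I (DNA and compound only).”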

[9] = molecular target: T1, DNA topoisomerase 1 (Homo sapiens); experiment: Topoisomerase I […] was evaluated by Fluorescence assay using Ethidium Bromide after heat denaturation of pBR322 DNA at concentration 100 uM; conditions: Escherichia coli; how it was run: as §1
[10] = molecular target: T1, DNA topoisomerase 1 (Homo sapiens); experiment: Topoisomerase I DNA relaxation activity was evaluated by Fluorescence assay using Ethidium Bromide after heat denaturation of pBR322 DNA at concentration 100 uM; conditions: Escherichia coli; how it was run: as §3
[11] = molecular target: T1, DNA topoisomerase 1 (Homo sapiens); experiment: Topoisomerase I […] was evaluated by Fluorescence assay using Ethidium Bromide before heat denaturation of pBR322 DNA at concentration 25 uM; conditions: Escherichia coli; at 25 µM; how it was run: as §2
[12] = In vitro cytotoxicity against KB cancer cell line (ATCC CCL 17).; assay type: cell-based; conditions: human, KB cancer cells (ATCC CCL 17); read-out: TD50 (the source's name)
How it was run: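 KB cells grown in Eagle's MEM with 10% calf serum, 37 °C, humidified 5% CO₂. Seeded at 3 × 10³ cells/mL, cultured 24 h, then compound added in triplicate at several concentrations for 3 days. TD50 is the concentration giving 50% reduction in cell count; average of ≥3 determinations.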

[13] = molecular target: T1, DNA topoisomerase 1 (Homo sapiens); experiment: Topoisomerase I DNA relaxation activity was evaluated by Fluorescence assay using Ethidium Bromide before heat denaturation of pBR322 DNA at concentration 25 uM; conditions: Escherichia coli; at 25 µM
How it was run: as §2, with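 “ligand and topoisomerase I (0.5 unit)” for “ligand”, “°C.” for “°C without topoisomerase I (DNA and compound only).”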

[14] = molecular target: T1, DNA topoisomerase 1 (Homo sapiens); experiment: Topoisomerase I […] was evaluated by Fluorescence assay using Ethidium Bromide after heat denaturation of pBR322 DNA at concentration 50 uM; conditions: Escherichia coli; how it was run: as §1
[15] = molecular target: T1, DNA topoisomerase 1 (Homo sapiens); experiment: Topoisomerase I DNA relaxation activity was evaluated by Agarose Gel Electrophoresis test at concentration 250 uM; conditions: Escherichia coli
How it was run: (§4)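 Relaxation of 0.25 µg supercoiled pBR322 DNA by 0.5 unit topoisomerase I, 30 min at 37 °C with ligand (25–250 µM), final volume 10 µL. SDS-containing loading buffer added, further 30 min at 37 °C. Agarose gel run overnight, stained with ethidium bromide (0.5 µg/mL), photographed. Percent supercoiled DNA remaining by laser densitometry, scored in bands (<10% to 75–100%).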

[16] = molecular target: T1, DNA topoisomerase 1 (Homo sapiens); experiment: Topoisomerase I […] was evaluated by Fluorescence assay using Ethidium Bromide after heat denaturation of pBR322 DNA at concentration 250 uM; conditions: Escherichia coli; how it was run: as §1
[17] = molecular target: T1, DNA topoisomerase 1 (Homo sapiens); experiment: Topoisomerase I DNA relaxation activity was evaluated by Agarose Gel Electrophoresis test at concentration 100 uM; conditions: Escherichia coli; how it was run: as §4
[18] = molecular target: T1, DNA topoisomerase 1 (Homo sapiens); experiment: Topoisomerase I DNA relaxation activity was evaluated by Fluorescence assay using Ethidium Bromide after heat denaturation of pBR322 DNA at concentration 250 uM; conditions: Escherichia coli; how it was run: as §3
[19] = molecular target: T1, DNA topoisomerase 1 (Homo sapiens); experiment: Topoisomerase I DNA relaxation activity was evaluated by Agarose Gel Electrophoresis test at concentration 50 uM; conditions: Escherichia coli; how it was run: as §4
[20] = molecular target: T1, DNA topoisomerase 1 (Homo sapiens); experiment: Topoisomerase I DNA relaxation activity was evaluated by Fluorescence assay using Ethidium Bromide before heat denaturation of pBR322 DNA at concentration 250 uM; conditions: Escherichia coli; how it was run: as §3
[21] = molecular target: T1, DNA topoisomerase 1 (Homo sapiens); experiment: Topoisomerase I DNA relaxation activity was evaluated by Agarose Gel Electrophoresis test at concentration 25 uM; conditions: Escherichia coli; at 25 µM
How it was run: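 0.25 µg supercoiled pBR322 DNA and 0.5 unit topoisomerase I incubated with ligand for 30 min at 37 °C (10 µL final). Equal volume loading buffer with SDS added, a further 30 min at 37 °C, agarose gel run overnight, ethidium bromide stained. Supercoiled DNA remaining quantified by laser densitometry of the photographed gel. Scored as % inhibition bands (<10% to 75-100%).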

[22] = molecular target: T1, DNA topoisomerase 1 (Homo sapiens); conditions: Escherichia coli; at 25 µM
[23] = molecular target: T1, DNA topoisomerase 1 (Homo sapiens); conditions: Escherichia coli; at 25 µM; remark: listed apart in the source

Row | Structure (SMILES) | Change [1] [%] | Change [2] [%] | Change [3] [%] | Change [4] [%] | Change [5] [%] | Change [6] [%] | Change [7] [%] | Change [8] [%] | Change [9] [%] | Change [10] [%] | Change [11] [%] | CC50 [12] [µg/mL] | Change [14] [%] | inhibition [15] [%] | Change [16] [%] | inhibition [17] [%] | Change [18] [%] | inhibition [19] [%] | Change [20] [%] | inhibition [21] [%] | other results
1 | COC(=O)c1cc(NC(=O)c2cc(NC(=O)c3cc(NC(=O)Cn4cc(C5=C(c6c[nH]c7ccccc67)C(=O)NC5=O)c5ccccc54)cn3C)cn2C)cn1C | 52 | 25 | 14 | 33 | 15 | 9 | 9 | 6 | 17 | 0 | 11 | 77.3 (≈ 101 µM) | 17 | 0 | 20 | 0 | 3 | 0 | 36 | 0 | Change [13]: 1%
2 | CC[C@@]1(O)C(=O)OCc2c1cc1n(c2=O)Cc2cc3ccccc3nc2-1 [CAMPTOTHECIN] |  |  |  |  | 3 | 7 | 12 |  |  | 3 |  | 0.01 (≈ 0.0287 µM) |  |  |  |  |  |  |  |  | Change [22]: 7%; Change [23]: 6%
3 | CN(C)CCCNC(=O)c1cc(NC(=O)c2cc(NC(=O)c3cc(NC(=O)Cn4cc(C5=C(c6c[nH]c7ccccc67)C(=O)NC5=O)c5ccccc54)cn3C)cn2C)cn1C | 28 | 26 | 6 | 24 | 20 | 7 | 15 | 3 | 13 | 15 | 28 | > 100 | 15 | 100 | 4 | 75 | 13 | 50 | 14 | 25 | Change [13]: 11%
4 | CN(C)CCCNC(=O)c1cc(NC(=O)c2cc(NC(=O)Cn3cc(C4=C(c5c[nH]c6ccccc56)C(=O)NC4=O)c4ccccc43)cn2C)cn1C | 32 | 14 | 5 | 21 | 18 | 4 | 10 | 3 | 12 | 15 | 2 | 92.3 (≈ 129 µM) | 3 | 75 | 14 | 50 | 9 | 25 | 14 | < 10 | Change [13]: 7%
5 | COC(=O)c1cc(NC(=O)Cn2cc(C3=C(c4c[nH]c5ccccc45)C(=O)NC3=O)c3ccccc32)cn1C | 2 | 3 | 15 | 6 | 3 | 18 | 1 |  | 14 | 12 | 2 | 53.2 (≈ 102 µM) | 12 | 0 | 17 | 0 | 9 | 0 | 1 | 0 | Change [22]: 18%; Change [23]: 1%
6 | COC(=O)c1cc(NC(=O)c2cc(NC(=O)Cn3cc(C4=C(c5c[nH]c6ccccc56)C(=O)NC4=O)c4ccccc43)cn2C)cn1C | 33 | 3 | 4 | 2 | 1 | 7 | 2 | 13 | 15 | 12 | 5 | 58 (≈ 90.1 µM) | 15 | 0 | 10 | 0 | 3 | 0 | 24 | 0 | Change [13]: 3%
7 | CN(C)CCCNC(=O)c1cc(NC(=O)Cn2cc(C3=C(c4c[nH]c5ccccc45)C(=O)NC3=O)c3ccccc32)cn1C | 18 | 1 | 12 | 6 | 6 | 0 | 5 |  | 3 | 0 | 1 | 84 (≈ 142 µM) | 7 | 25 | 2 | < 10 | 3 | 0 | 10 | 0 | Change [22]: 6%; Change [23]: 3%
